Reference: ChEMBL document CHEMBL4627260, “Optimisation of estrogen receptor subtype-selectivity of a 4-Aryl-4H-chromene scaffold previously identified by virtual screening” (Bioorg Med Chem, 2020)

What was measured:
Estrogen receptor = molecular target: T1, Estrogen receptor (Homo sapiens, UniProt P03372); assay: Displacement of fluorescent estrogen ligand from recombinant human full length untagged ERalpha expressed in baculovirus infected insect cells incubated in dark for 2 hrs by Beacon single-tube fluorescent polarization assay
T1 sequence (P03372 whole entry): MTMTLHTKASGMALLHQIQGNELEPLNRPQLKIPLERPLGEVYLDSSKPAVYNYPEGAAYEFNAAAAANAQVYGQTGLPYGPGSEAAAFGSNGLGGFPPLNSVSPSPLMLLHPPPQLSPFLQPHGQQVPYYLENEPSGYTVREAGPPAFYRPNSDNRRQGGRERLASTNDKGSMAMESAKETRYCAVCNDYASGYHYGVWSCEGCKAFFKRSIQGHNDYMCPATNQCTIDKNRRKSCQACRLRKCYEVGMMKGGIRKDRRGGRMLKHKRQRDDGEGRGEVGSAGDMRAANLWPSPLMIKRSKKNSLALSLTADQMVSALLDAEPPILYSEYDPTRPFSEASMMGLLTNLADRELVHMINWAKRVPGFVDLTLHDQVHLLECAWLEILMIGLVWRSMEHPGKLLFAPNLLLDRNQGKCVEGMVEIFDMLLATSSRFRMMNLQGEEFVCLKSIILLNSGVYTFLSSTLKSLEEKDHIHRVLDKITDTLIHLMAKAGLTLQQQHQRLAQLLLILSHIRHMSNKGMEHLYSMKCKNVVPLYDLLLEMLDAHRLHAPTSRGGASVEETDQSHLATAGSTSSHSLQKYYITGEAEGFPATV

Estrogen receptor beta = Estrogen receptor beta (Homo sapiens, UniProt Q92731); assay: Displacement of fluorescent estrogen ligand from recombinant human full length untagged ERbeta expressed in baculovirus infected insect cells incubated in dark for 2 hrs by Beacon single-tube fluorescent polarization assay
MCF7 [1] = assay: Antiproliferative activity against human MCF7 cells assessed as inhibition of cell viability after 72 hrs by MTT assay; type: functional, cell-based; details: MCF7, 72 h
Procedure, shortened: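 MCF-7 cells grown in Eagle's MEM with 10% fetal calf serum, 2 mM L-glutamine, penicillin/streptomycin and 1% non-essential amino acids. Seeded at 2.5×10^4 cells/mL, 24 h at 37 °C, 5% CO2. Dosed from ethanol stocks at 1 nM–100 μM final (vehicle 1% v/v ethanol), 72 h. MTT 1 mg/mL for 2 h in dark, DMSO solubilisation, absorbance 595 nm. Viability relative to vehicle; mean ± S.E.M., at least two experiments in triplicate.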

MCF7 [2] = assay: Toxicity in human MCF7 cells assessed as cell death at 10 uM incubated for 72 hrs by LDH assay relative to control; type: cell-based; details: mcf7, 72 h
Procedure, shortened: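 LDH release assay (CytoTox 96). MCF-7 cells seeded at 1×10^4 cells/well for 24 h, dosed with ethanol vehicle (1% v/v) and incubated 72 h. Medium mixed with substrate for 20 min at room temperature in dark, stopped, absorbance read at 490 nm. Lysis is percent of a lysis-solution control (100% lysis, 45 min); three experiments in triplicate, mean ± SEM.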

[3] = Chemical stability of the compound in pH 7.4 phosphate buffer assessed as half life by HPLC method; type: physicochemical
Procedure, shortened: (§1)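 Stock of 5 mg compound in 10 mL mobile phase; 30 μL diluted into 1 mL phosphate buffer (pH 4, 7.4 or 9, British Pharmacopoeia). Injected immediately and sampled at 0, 5, 30, 60, 90, 120 min and 21 h. HPLC with UV detection at 254 nm, acetonitrile:water 80:20 mobile phase, 1 mL/min over 10 min.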

[4] = Chemical stability of the compound in pH 9 phosphate buffer assessed as half life by HPLC method; type: physicochemical; procedure, shortened: as §1
[5] = Stability in human plasma assessed as half life by HPLC method; type: ADME, cell-free
Procedure, shortened: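 Human blood plasma (2.0 mL) mixed with PBS containing 10% DMSO (1.6 mL) and pre-warmed to 37 °C. Compound added as 400 μL of a 1.0 mg/mL stock. Aliquots of 100 μL quenched in 900 μL acetonitrile, centrifuged and filtered. Sampled every 15 min for 1 h, then hourly to 3 h, plus 24 h. C18 reverse-phase HPLC at 25 °C, H2O:ACN:MeOH mobile phase, 1.0 mL/min.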

[6] = Chemical stability of the compound in phosphate buffer at pH 4 assessed as compound remaining after 30 mins by HPLC method; type: physicochemical; details: read-out: Stability; procedure, shortened: as §1

Estrogen receptor beta, sequence (Q92731 whole entry): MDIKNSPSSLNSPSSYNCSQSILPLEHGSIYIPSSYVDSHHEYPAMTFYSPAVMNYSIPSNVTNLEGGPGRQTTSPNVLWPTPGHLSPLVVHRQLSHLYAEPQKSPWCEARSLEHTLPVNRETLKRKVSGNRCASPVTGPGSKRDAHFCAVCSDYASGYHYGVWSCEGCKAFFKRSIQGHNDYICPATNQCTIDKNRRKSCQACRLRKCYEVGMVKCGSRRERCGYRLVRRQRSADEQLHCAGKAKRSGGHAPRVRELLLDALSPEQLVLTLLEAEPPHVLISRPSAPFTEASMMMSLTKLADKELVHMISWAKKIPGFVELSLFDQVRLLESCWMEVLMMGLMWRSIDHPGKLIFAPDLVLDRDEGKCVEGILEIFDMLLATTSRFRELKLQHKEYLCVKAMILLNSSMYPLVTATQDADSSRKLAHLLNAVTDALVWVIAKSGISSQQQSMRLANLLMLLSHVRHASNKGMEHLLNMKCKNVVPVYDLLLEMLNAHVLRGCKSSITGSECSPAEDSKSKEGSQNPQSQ

| Compound | IC50 (Estrogen receptor) | IC50 (Estrogen receptor beta) | IC50 (MCF7 [1]) | Activity (MCF7 [2]) | half-life [3] | half-life [4] | half-life [5] | remaining at 0.5 h [6] |
| --- | --- | --- | --- | --- | --- | --- | --- | --- |
| CCOC(=O)C1=C(N)Oc2cc(O)ccc2C1c1ccccc1 (configuration not stated) | 2.36 µM | 0.61 µM | > 100 µM | – | – | – | – | – |
| CCOC(=O)C1=C(N)Oc2cc(O)ccc2C1c1ccc(OC)c(OC)c1 (configuration not stated) | – | – | > 100 µM | – | – | – | – | – |
| N#CC1=C(N)Oc2cc(O)ccc2C1c1ccccc1 (configuration not stated) | > 10 µM | 8.39 µM | > 100 µM | – | – | – | – | – |
| N#CC1=C(N)Oc2cc(O)ccc2C1c1ccc(OCCN2CCCCC2)cc1 (configuration not stated) | 1.47 µM | 10.4 µM | 23.2 µM | – | – | – | – | – |
| COC(=O)C1=C(N)Oc2cc(O)ccc2C1c1ccccc1 (configuration not stated) | 3.3 µM | 1.59 µM | 10.8 µM | – | – | – | – | – |
| CCOC(=O)C1=C(N)Oc2cc(O)ccc2C1c1ccc(OCc2ccccc2)cc1 (configuration not stated) | 40.3 µM | > 100 µM | 4.5 µM | – | – | – | – | – |
| N#CC1=C(N)Oc2cc(O)ccc2C1c1ccc(OCCN2CCCC2)cc1 (configuration not stated) | 0.89 µM | > 10 µM | > 50 µM | – | – | – | – | – |
| COC(=O)C1=C(N)Oc2cc(O)ccc2C1c1ccc(OCCN2CCCC2)cc1 (configuration not stated) | 0.02 µM | 0.35 µM | 19.6 µM | 0% | – | – | – | – |
| CCCCOC(=O)C1=C(N)Oc2cc(O)ccc2C1c1ccc(OCCN2CCCCC2)cc1 (configuration not stated) | 0.03 µM | 2.35 µM | 31.8 µM | – | > 24 h | > 24 h | > 24 h | 32% |
| CCOC(=O)C1=C(N)Oc2cc(O)ccc2C1c1ccc(O)cc1 (configuration not stated) | – | – | > 100 µM | – | – | – | – | – |
| COC(=O)C1=C(N)Oc2cc(O)ccc2C1c1ccc(OCCN2CCOCC2)cc1 (configuration not stated) | 109 µM | 0.63 µM | > 100 µM | – | – | – | – | – |
| CC(C)(C)OC(=O)C1=C(N)Oc2cc(O)ccc2C1c1ccc(OCCN2CCCCC2)cc1 (configuration not stated) | 0.09 µM | 0.37 µM | 2.65 µM | – | – | – | – | – |
| CCOC(=O)C1=C(N)Oc2cc(O)ccc2C1c1ccc(OCCN2CCOCC2)cc1 (configuration not stated) | 0.22 µM | 2.44 µM | 18.8 µM | 0% | – | – | – | – |
| CCOC(=O)C1=C(N)Oc2cc(O)ccc2C1c1ccc(OCC)cc1 (configuration not stated) | – | – | > 100 µM | – | – | – | – | – |
| CCOC(=O)C1=C(N)Oc2cc(O)ccc2C1c1ccc(OCCN2CCCC2)cc1 (configuration not stated) | 1.41 µM | 3.1 µM | 27.3 µM | 0% | – | – | – | – |
| CCOC(=O)C1=C(N)Oc2cc(O)ccc2C1c1ccc(OCCN2CCCCC2)cc1 (configuration not stated) | 0.02 µM | 0.06 µM | 8.75 µM | 0% | > 24 h | > 24 h | > 24 h | 27% |
| N#CC1=C(N)Oc2cc(O)ccc2C1c1ccc(OCCN2CCOCC2)cc1 (configuration not stated) | 14 µM | > 50 µM | 35.3 µM | 0% | – | – | – | – |
| CCCCOC(=O)C1=C(N)Oc2cc(O)ccc2C1c1ccc(OCCN2CCCC2)cc1 (configuration not stated) | 0.02 µM | 6.55 µM | 7.73 µM | – | – | – | – | – |
| COC(=O)C1=C(N)Oc2cc(O)ccc2C1c1ccc(OCCN2CCCCC2)cc1 (configuration not stated) | 0.05 µM | 0.22 µM | 16.2 µM | 0% | – | – | – | – |
| COC(=O)C1=C(N)Oc2cc(O)ccc2C1c1ccc(O)cc1 (configuration not stated) | 0.79 µM | 10 µM | > 100 µM | – | – | – | – | – |
| CC(C)(C)OC(=O)C1=C(N)Oc2cc(O)ccc2C1c1ccc(OCCN2CCCC2)cc1 (configuration not stated) | 0.01 µM | 0.67 µM | 10 µM | – | – | – | – | – |
| CC/C(=C(\c1ccccc1)c1ccc(OCCN(C)C)cc1)c1ccccc1 [TAMOXIFEN] | – | – | – | 13.4% | – | – | – | – |
